This is an account of results in ChEMBL document CHEMBL3351797, “Synthesis, in vitro and in silico studies of a PPARγ and GLUT-4 modulator with hypoglycemic effect” (2014).

In assay [1] the test system is 3T3-L1. Put plainly: Increase in PPARalpha mRNA expression mouse 3T3L1 cells at 10 uM after 24 hrs by SYBR Green-based expression analysis relative to control. The class given is functional, cell-based.
The subject of assay [2] is 3T3-L1. Briefly: Increase in PPARgamma mRNA expression mouse 3T3L1 cells at 10 uM after 24 hrs by SYBR Green-based expression analysis relative to control. The class given is functional.
For assay [3], the system named is 3T3-L1. Briefly: Increase in Glut-4 mRNA expression mouse 3T3L1 cells at 10 uM after 24 hrs by SYBR Green-based expression analysis relative to control. It is filed as functional.
In assay [4] the test system is Rattus norvegicus. Briefly: Antidiabetic activity in streptozotocin-nicotinamide-induced NIDDM Wistar rat model assessed as reduction in blood glucose level at 50 mg/kg administered intragastrically measured at 5 hrs post dose relative to control. The class given is functional. More on the design: scale not given: the % may be the effect or the level left. To be noted: route intragastric. The gist of the method:
(§1)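 Streptozotocin–nicotinamide-induced diabetic rats received one intragastric dose (test agent 50 mg/Kg; glibenclamide 5 mg/Kg as hypoglycemic control). Blood glucose was sampled at 0, 1, 3, 5 and 7 h after dosing. Change was expressed as percentage variation of glycemia from zero hour, negative meaning a decrease. Values are mean ± SEM (n = 6), compared with a control group.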

The subject of assay [5] is Rattus norvegicus. Put plainly: Antidiabetic activity in streptozotocin-nicotinamide-induced NIDDM Wistar rat model assessed as reduction in blood glucose level at 50 mg/kg administered intragastrically measured at 1 hr post dose relative to control. The class given is functional. Also on record: scale not given: the % may be the effect or the level left. To be noted: route intragastric. The gist of the method:
as §1

Assay [6] relates to Rattus norvegicus. Put plainly: Antidiabetic activity in streptozotocin-nicotinamide-induced NIDDM Wistar rat model assessed as reduction in blood glucose level at 50 mg/kg administered intragastrically measured at 7 hrs post dose relative to control. The class given is functional. To be noted: route intragastric. More on the design: scale not given: the % may be the effect or the level left. The gist of the method: as §1

The test system of assay [7] is Rattus norvegicus. Put plainly: Antidiabetic activity in streptozotocin-nicotinamide-induced NIDDM Wistar rat model assessed as reduction in blood glucose level at 50 mg/kg administered intragastrically measured at 3 hrs post dose relative to control. It is filed as functional. Also on record: scale not given: the % may be the effect or the level left. The settings on record: route intragastric. In outline:
as §1

Assay [8] has as its system Rattus norvegicus. Briefly: Antidiabetic activity in streptozotocin-nicotinamide-induced NIDDM Wistar rat model assessed as reduction in blood glucose level at 5 mg/kg administered intragastrically measured at 3 hrs post dose relative to control. It is filed as functional. More on the design: scale not given: the % may be the effect or the level left. To be noted: route intragastric. In outline: as §1

Assay [9] concerns Rattus norvegicus. Briefly: Antidiabetic activity in streptozotocin-nicotinamide-induced NIDDM Wistar rat model assessed as reduction in blood glucose level at 5 mg/kg administered intragastrically measured at 1 hr post dose relative to control. It is filed as functional. More on the design: scale not given: the % may be the effect or the level left. To be noted: route intragastric. The gist of the method:
as §1

In assay [10] the test system is Rattus norvegicus. Put plainly: Antidiabetic activity in streptozotocin-nicotinamide-induced NIDDM Wistar rat model assessed as reduction in blood glucose level at 5 mg/kg administered intragastrically measured at 7 hrs post dose relative to control. It is filed as functional. More on the design: scale not given: the % may be the effect or the level left. To be noted: route intragastric. The gist of the method: as §1

The subject of assay [11] is Rattus norvegicus. Put plainly: Antidiabetic activity in streptozotocin-nicotinamide-induced NIDDM Wistar rat model assessed as reduction in blood glucose level at 5 mg/kg administered intragastrically measured at 5 hrs post dose relative to control. The class given is functional. To be noted: route intragastric. More on the design: scale not given: the % may be the effect or the level left. In outline: as §1

Calls of active or inactive are those of the source. No cut-off for these calls is given here.

As for `O=C(O)COc1ccc(NC(=O)COc2ccc(/C=C3\SC(=O)NC3=O)cc2)cc1`, the result in assay [1] was inactive. Further, the “fold change (FC)” value in assay [2] and in [3] was 2 in each case.

For the compound `CCOC(=O)COc1ccc(NC(=O)COc2ccc(/C=C3\SC(=O)NC3=O)cc2)cc1`, in [1], the outcome was inactive. Also, the “fold change (FC)” value in assay [2] and in assay [3] was 2 in each case. The Activity in [4] was 36.7%; in assay [5], 4.4%; in assay [6], 31%; in assay [7], 20.5%.

Take `COc1ccc(Cl)cc1C(=O)NCCc1ccc(S(=O)(=O)NC(=O)NC2CCCCC2)cc1` [GLYBURIDE]: the Activity came out at 36.3% in assay [8], 20.5% in [9], 43.6% in [10] and 37.5% in assay [11].
